From ChEMBL document CHEMBL4689842, “EUbOPEN Chemogenomics Library wave 1” (2021)

System: U2OS
Experiment: Multiplex assay against U2OS
Type: toxicity, cell-based
Conditions: human
Procedure, shortened: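 Live cells carried four stains from seeding: Hoechst33342, BioTracker Green Microtubule Cytoskeleton Dye, MitoTracker Red and Annexin V Alexa Fluor 680. They were imaged on a CQ1 microscope at 37°C and 5% CO2 after compound addition. Using CellPathfinder machine-learning gating, cells were split into Hoechst high-intensity objects or normal cells, normal cells into healthy, pyknosed or fragmented nuclei, and pyknosed cells into mitotic or apoptotic; tubulin, mitochondrial-mass and membrane-permeability phenotypes are per cents of healthy-nucleus cells.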

[1] = 12 h, 1 µM, compound concentration 1 uM, replicate 1
[2] = 12 h, 1 µM, compound concentration 1 uM, replicate 2
[3] = 12 h, 10 µM, compound concentration 10 uM, replicate 1
[4] = 12 h, 10 µM, compound concentration 10 uM, replicate 2
[5] = 24 h, 1 µM, compound concentration 1 uM, replicate 1
[6] = 24 h, 1 µM, compound concentration 1 uM, replicate 2
[7] = 24 h, 10 µM, compound concentration 10 uM, replicate 1
[8] = 24 h, 10 µM, compound concentration 10 uM, replicate 2
[9] = 48 h, 1 µM, compound concentration 1 uM, replicate 1
[10] = 48 h, 1 µM, compound concentration 1 uM, replicate 2
[11] = 48 h, 10 µM, compound concentration 10 uM, replicate 1
[12] = 48 h, 10 µM, compound concentration 10 uM, replicate 2

## CCn1c(=O)c(-c2ccc(-c3cncs3)cc2Cl)cc2cnc(Nc3ccc(N4CCN(C)CC4)cc3)nc21
[1]
  Population Apoptotic (%): 57%
  Population Fragmented Nuclei (%): 11%
  Population Healthy Nuclei (%): 77%
  Population Hoechst High Intensity Objects (%): 7%
  Population Membrane Permeable-Phenotype (%): 11%
  Population Mitochondria Different-Phenotype (%): 11%
  Population Mitotic Cells (%): 42%
  Population Normal (%): 92%
  Population Pyknosed Nuclei (%): 11%
  Population Tubulin-Different-Phenotype (%): 7%
  Total Cell Count: 162
[2]
  Population Apoptotic (%): 75%
  Population Fragmented Nuclei (%): 9%
  Population Healthy Nuclei (%): 78%
  Population Membrane Permeable-Phenotype (%): 3%
  Population Mitochondria Different-Phenotype (%): 17%
  Population Mitotic Cells (%): 25%
  Population Tubulin-Different-Phenotype (%): 19%
  Total Cell Count: 76
[3]
  Population Apoptotic (%): 84%
  Population Fragmented Nuclei (%): 40%
  Population Healthy Nuclei (%): 5%
  Population Hoechst High Intensity Objects (%): 77%
  Population Membrane Permeable-Phenotype (%): 38%
  Population Mitochondria Different-Phenotype (%): 53%
  Population Mitotic Cells (%): 15%
  Population Normal (%): 22%
  Population Pyknosed Nuclei (%): 54%
  Population Tubulin-Different-Phenotype (%): 84%
  Total Cell Count: 177
[4]
  Population Apoptotic (%): 11%
  Population Fragmented Nuclei (%): 8%
  Population Healthy Nuclei (%): 79%
  Population Hoechst High Intensity Objects (%): 4%
  Population Membrane Permeable-Phenotype (%): 5%
  Population Mitochondria Different-Phenotype (%): 29%
  Population Mitotic Cells (%): 88%
  Population Normal (%): 96%
  Population Pyknosed Nuclei (%): 12%
  Population Tubulin-Different-Phenotype (%): 15%
  Total Cell Count: 77
[5]
  Population Apoptotic (%): 38%
  Population Fragmented Nuclei (%): 10%
  Population Healthy Nuclei (%): 78%
  Population Hoechst High Intensity Objects (%): 4%
  Population Membrane Permeable-Phenotype (%): 6%
  Population Mitochondria Different-Phenotype (%): 6%
  Population Mitotic Cells (%): 61%
  Population Normal (%): 95%
  Population Pyknosed Nuclei (%): 10%
  Population Tubulin-Different-Phenotype (%): 7%
  Total Cell Count: 161
[6]
  Population Apoptotic (%): 46%
  Population Fragmented Nuclei (%): 15%
  Population Healthy Nuclei (%): 68%
  Population Membrane Permeable-Phenotype (%): 1%
  Population Mitochondria Different-Phenotype (%): 5%
  Population Mitotic Cells (%): 53%
  Population Pyknosed Nuclei (%): 16%
  Population Tubulin-Different-Phenotype (%): 20%
  Total Cell Count: 74
[7]
  Population Apoptotic (%): 97%
  Population Fragmented Nuclei (%): 30%
  Population Healthy Nuclei (%): 0%
  Population Hoechst High Intensity Objects (%): 78%
  Population Membrane Permeable-Phenotype (%): 100%
  Population Mitochondria Different-Phenotype (%): 100%
  Population Mitotic Cells (%): 2%
  Population Normal (%): 21%
  Population Pyknosed Nuclei (%): 69%
  Population Tubulin-Different-Phenotype (%): 100%
  Total Cell Count: 212
[8]
  Population Apoptotic (%): 27%
  Population Fragmented Nuclei (%): 14%
  Population Healthy Nuclei (%): 71%
  Population Hoechst High Intensity Objects (%): 3%
  Population Membrane Permeable-Phenotype (%): 7%
  Population Mitochondria Different-Phenotype (%): 23%
  Population Mitotic Cells (%): 72%
  Population Normal (%): 96%
  Population Pyknosed Nuclei (%): 14%
  Population Tubulin-Different-Phenotype (%): 8%
  Total Cell Count: 83
[9]
  Population Apoptotic (%): 60%
  Population Fragmented Nuclei (%): 6%
  Population Healthy Nuclei (%): 85%
  Population Hoechst High Intensity Objects (%): 3%
  Population Membrane Permeable-Phenotype (%): 3%
  Population Mitochondria Different-Phenotype (%): 9%
  Population Mitotic Cells (%): 40%
  Population Normal (%): 96%
  Population Pyknosed Nuclei (%): 8%
  Population Tubulin-Different-Phenotype (%): 9%
  Total Cell Count: 186
[10]
  Population Apoptotic (%): 50%
  Population Fragmented Nuclei (%): 8%
  Population Healthy Nuclei (%): 79%
  Population Hoechst High Intensity Objects (%): 8%
  Population Membrane Permeable-Phenotype (%): 7%
  Population Mitochondria Different-Phenotype (%): 20%
  Population Mitotic Cells (%): 50%
  Population Normal (%): 92%
  Population Pyknosed Nuclei (%): 12%
  Population Tubulin-Different-Phenotype (%): 23%
  Total Cell Count: 105
[11]
  Population Apoptotic (%): 93%
  Population Fragmented Nuclei (%): 31%
  Population Healthy Nuclei (%): 0%
  Population Hoechst High Intensity Objects (%): 80%
  Population Membrane Permeable-Phenotype (%): 25%
  Population Mitochondria Different-Phenotype (%): 25%
  Population Mitotic Cells (%): 6%
  Population Normal (%): 19%
  Population Pyknosed Nuclei (%): 67%
  Population Tubulin-Different-Phenotype (%): 50%
  Total Cell Count: 321
[12]
  Population Apoptotic (%): 57%
  Population Fragmented Nuclei (%): 16%
  Population Healthy Nuclei (%): 70%
  Population Hoechst High Intensity Objects (%): 3%
  Population Membrane Permeable-Phenotype (%): 16%
  Population Mitochondria Different-Phenotype (%): 24%
  Population Mitotic Cells (%): 42%
  Population Normal (%): 96%
  Population Pyknosed Nuclei (%): 13%
  Population Tubulin-Different-Phenotype (%): 18%
  Total Cell Count: 125

## COc1cc(N2CCN(C)CC2)ccc1Nc1ncc2c(n1)N(C)c1ccccc1C(=O)N2C
[1]
  Population Apoptotic (%): 33%
  Population Fragmented Nuclei (%): 12%
  Population Healthy Nuclei (%): 72%
  Population Hoechst High Intensity Objects (%): 6%
  Population Membrane Permeable-Phenotype (%): 6%
  Population Mitochondria Different-Phenotype (%): 25%
  Population Mitotic Cells (%): 66%
  Population Normal (%): 93%
  Population Pyknosed Nuclei (%): 14%
  Population Tubulin-Different-Phenotype (%): 17%
  Total Cell Count: 199
[2]
  Population Apoptotic (%): 40%
  Population Fragmented Nuclei (%): 5%
  Population Healthy Nuclei (%): 82%
  Population Hoechst High Intensity Objects (%): 4%
  Population Membrane Permeable-Phenotype (%): 9%
  Population Mitochondria Different-Phenotype (%): 21%
  Population Mitotic Cells (%): 60%
  Population Normal (%): 95%
  Population Pyknosed Nuclei (%): 12%
  Population Tubulin-Different-Phenotype (%): 15%
  Total Cell Count: 104
[3]
  Population Apoptotic (%): 60%
  Population Fragmented Nuclei (%): 11%
  Population Healthy Nuclei (%): 66%
  Population Hoechst High Intensity Objects (%): 7%
  Population Membrane Permeable-Phenotype (%): 22%
  Population Mitochondria Different-Phenotype (%): 96%
  Population Mitotic Cells (%): 39%
  Population Normal (%): 92%
  Population Pyknosed Nuclei (%): 21%
  Population Tubulin-Different-Phenotype (%): 99%
  Total Cell Count: 177
[4]
  Population Apoptotic (%): 66%
  Population Fragmented Nuclei (%): 15%
  Population Healthy Nuclei (%): 61%
  Population Hoechst High Intensity Objects (%): 5%
  Population Membrane Permeable-Phenotype (%): 21%
  Population Mitotic Cells (%): 33%
  Population Normal (%): 94%
  Population Pyknosed Nuclei (%): 23%
  Population Tubulin-Different-Phenotype (%): 100%
  Total Cell Count: 42
[5]
  Population Apoptotic (%): 29%
  Population Fragmented Nuclei (%): 11%
  Population Hoechst High Intensity Objects (%): 5%
  Population Membrane Permeable-Phenotype (%): 3%
  Population Mitochondria Different-Phenotype (%): 8%
  Population Mitotic Cells (%): 70%
  Population Normal (%): 94%
  Population Pyknosed Nuclei (%): 12%
  Population Tubulin-Different-Phenotype (%): 8%
  Total Cell Count: 187
[6]
  Population Apoptotic (%): 50%
  Population Fragmented Nuclei (%): 9%
  Population Healthy Nuclei (%): 75%
  Population Hoechst High Intensity Objects (%): 6%
  Population Membrane Permeable-Phenotype (%): 6%
  Population Mitochondria Different-Phenotype (%): 12%
  Population Mitotic Cells (%): 50%
  Population Normal (%): 93%
  Population Pyknosed Nuclei (%): 14%
  Population Tubulin-Different-Phenotype (%): 6%
  Total Cell Count: 101
[7]
  Population Apoptotic (%): 69%
  Population Fragmented Nuclei (%): 18%
  Population Healthy Nuclei (%): 50%
  Population Hoechst High Intensity Objects (%): 7%
  Population Membrane Permeable-Phenotype (%): 19%
  Population Mitochondria Different-Phenotype (%): 94%
  Population Mitotic Cells (%): 30%
  Population Normal (%): 92%
  Population Pyknosed Nuclei (%): 30%
  Population Tubulin-Different-Phenotype (%): 97%
  Total Cell Count: 204
[8]
  Population Apoptotic (%): 76%
  Population Fragmented Nuclei (%): 11%
  Population Healthy Nuclei (%): 63%
  Population Hoechst High Intensity Objects (%): 8%
  Population Membrane Permeable-Phenotype (%): 30%
  Population Mitochondria Different-Phenotype (%): 93%
  Population Mitotic Cells (%): 23%
  Population Normal (%): 91%
  Population Pyknosed Nuclei (%): 25%
  Population Tubulin-Different-Phenotype (%): 66%
  Total Cell Count: 44
[9]
  Population Apoptotic (%): 42%
  Population Fragmented Nuclei (%): 7%
  Population Healthy Nuclei (%): 77%
  Population Membrane Permeable-Phenotype (%): 4%
  Population Mitochondria Different-Phenotype (%): 5%
  Population Mitotic Cells (%): 57%
  Population Pyknosed Nuclei (%): 14%
  Population Tubulin-Different-Phenotype (%): 8%
  Total Cell Count: 182
[10]
  Population Apoptotic (%): 60%
  Population Fragmented Nuclei (%): 5%
  Population Healthy Nuclei (%): 76%
  Population Hoechst High Intensity Objects (%): 3%
  Population Membrane Permeable-Phenotype (%): 9%
  Population Mitochondria Different-Phenotype (%): 16%
  Population Mitotic Cells (%): 40%
  Population Normal (%): 96%
  Population Pyknosed Nuclei (%): 18%
  Population Tubulin-Different-Phenotype (%): 11%
  Total Cell Count: 88
[11]
  Population Apoptotic (%): 84%
  Population Fragmented Nuclei (%): 21%
  Population Healthy Nuclei (%): 42%
  Population Hoechst High Intensity Objects (%): 7%
  Population Membrane Permeable-Phenotype (%): 18%
  Population Mitotic Cells (%): 15%
  Population Normal (%): 92%
  Population Pyknosed Nuclei (%): 35%
  Population Tubulin-Different-Phenotype (%): 82%
  Total Cell Count: 297
[12]
  Population Apoptotic (%): 63%
  Population Fragmented Nuclei (%): 11%
  Population Healthy Nuclei (%): 46%
  Population Hoechst High Intensity Objects (%): 19%
  Population Membrane Permeable-Phenotype (%): 33%
  Population Mitochondria Different-Phenotype (%): 90%
  Population Mitotic Cells (%): 36%
  Population Normal (%): 80%
  Population Pyknosed Nuclei (%): 42%
  Population Tubulin-Different-Phenotype (%): 61%
  Total Cell Count: 57
